Assay results pooled from the literature.
≈ marks a conversion by molar mass, not a printed value.
Organism: Nakaseomyces glabratus

SMILES | observed | method | strain | time | quantity | value
CCCCCCCCCCCN1CCNCC1 | microbial growth | broth dilution | ATCC2001 | 48 h | MIC | 7.8 µg/mL (≈ 32.4 µM)
CCCCCCCCOc1c(OC)cc(NC(C)CCCNC(=O)C2CCCN2)c2nc(C(C)(C)C)ccc12 (stereo not drawn) | microbial growth |  | ATCC90030 |  | IC50 | 11 µg/mL (≈ 20.3 µM)
CCCCCN1CCNCC1 | microbial growth | broth dilution | ATCC2001 | 48 h | MIC | > 31.3 µg/mL
C=CCCCCCCCCCCCC(O)CC(O)CO (stereo not drawn) | microbial growth | broth dilution | ATCC90030 |  | IC50 | > 200 µg/mL
CCCCCCCCCCN1CCN(CC(O)(Cn2cncn2)c2ccc(Cl)cc2Cl)CC1 (stereo not drawn) | microbial growth | broth dilution | ATCC2001 | 48 h | MIC | 0.975 µg/mL (≈ 1.96 µM)
CCCCOc1c(OC)cc(NC(C)CCCN)c2nc(C(C)(C)C)cc(C)c12 (stereo not drawn) | microbial killing |  | ATCC90030 |  | MFC | > 20 µg/mL
CCOC(=O)c1nc2ccccc2c(=O)n1Cc1cn(-c2cccc(Cl)c2)nn1 | microbial growth | broth dilution | ATCC90030 | 24 h | IC50 | 58.2 µg/mL (≈ 142 µM)
CCCCCCCCCCCCN1CCN(CC(O)(Cn2cncn2)c2ccc(Cl)cc2Cl)CC1 (stereo not drawn) | microbial growth | broth dilution | ATCC2001 | 48 h | MIC | 0.975 µg/mL (≈ 1.86 µM)
CCOC(=O)c1nc2ccccc2c(=O)n1Cc1cn(-c2ccccc2C)nn1 | microbial growth | broth dilution | ATCC90030 | 24 h | IC50 | 351 µg/mL (≈ 902 µM)
C[C@@H]1[C@H](O)[C@@H](C)/C=C/C=C/C=C/C=C/C=C/C=C/C=C/[C@H](O[C@@H]2O[C@H](C)[C@@H](O)[C@H](N)[C@@H]2O)C[C@@H]2O[C@](O)(C[C@@H](O)C[C@@H](O)[C@H](O)CC[C@@H](O)C[C@@H](O)CC(=O)O[C@H]1C)C[C@H](O)[C@H]2C(=O)O | microbial killing |  | ATCC90030 |  | MFC | 0.63 µg/mL (≈ 0.682 µM)
C[C@@H]1[C@H](O)[C@@H](C)/C=C/C=C/C=C/C=C/C=C/C=C/C=C/[C@H](O[C@@H]2O[C@H](C)[C@@H](O)[C@H](N)[C@@H]2O)C[C@@H]2O[C@](O)(C[C@@H](O)C[C@@H](O)[C@H](O)CC[C@@H](O)C[C@@H](O)CC(=O)O[C@H]1C)C[C@H](O)[C@H]2C(=O)O | microbial growth |  | ATCC90030 |  | IC50 | 0.31 µg/mL (≈ 0.335 µM)
CCOC(=O)c1nc2ccccc2c(=O)n1Cc1cn(-c2ccc(OC)cc2)nn1 | microbial growth | broth dilution | ATCC90030 | 24 h | IC50 | 118 µg/mL (≈ 292 µM)
CCCCCCCCCCCCN1CCNCC1 | microbial growth | broth dilution | ATCC2001 | 48 h | MIC | 1.95 µg/mL (≈ 7.66 µM)
CCOC(=O)c1nc2ccccc2c(=O)n1Cc1cn(-c2ccc(F)cc2)nn1 | microbial growth | broth dilution | ATCC90030 | 24 h | IC50 | 292 µg/mL (≈ 744 µM)
CCCCCCCCCN1CCNCC1 | microbial growth | broth dilution | ATCC2001 | 48 h | MIC | 31.3 µg/mL (≈ 147 µM)
OC(Cn1cncn1)(Cn1cncn1)c1ccc(F)cc1F | microbial growth | broth dilution | ATCC90030 | 24 h | IC50 | 7.8 µg/mL (≈ 25.5 µM)
CCCCCCOc1c(OC)cc(NC(C)CCCNC(=O)C(N)Cc2cnc[nH]2)c2nc(C(C)(C)C)ccc12 (stereo not drawn) | microbial growth | broth dilution | ATCC90030 |  | MIC | 20 µg/mL (≈ 36.2 µM)
COc1ccc(-c2cc(OC)cc(C(C)C#Cc3c(C)nc(N)nc3N)c2)cc1 (stereo not drawn) | microbial growth | resazurin |  |  | MIC | 3.1 µg/mL (≈ 7.98 µM)
Cc1cccc(-n2cc(Cn3c(C(=O)O)nc4ccccc4c3=O)nn2)c1 | microbial growth | broth dilution | ATCC90030 | 24 h | IC50 | 245 µg/mL (≈ 677 µM)
CCCCCN1CCN(CC(O)(Cn2cncn2)c2ccc(F)cc2F)CC1 (stereo not drawn) | microbial growth | broth dilution | ATCC2001 | 48 h | MIC | > 31.3 µg/mL
CCCCCOc1c(OC)cc(NC(C)CCCNC(=O)C(N)CCCNC(=N)N)c2nc(C(C)(C)C)ccc12 (stereo not drawn) | microbial killing |  | ATCC90030 |  | MFC | 20 µg/mL (≈ 35.9 µM)
OC(Cn1cncn1)(Cn1cncn1)c1ccc(F)cc1F | microbial killing |  | ATCC1182 |  | MFC | > 64 µg/mL
CCOC(=O)c1nc2ccccc2c(=O)n1Cc1cn(-c2ccccc2)nn1 | microbial growth | broth dilution | ATCC90030 | 24 h | IC50 | 182 µg/mL (≈ 484 µM)
CCCCCCOc1c(OC)cc(NC(C)CCCN)c2nc(C(C)(C)C)ccc12 (stereo not drawn) | microbial killing |  | ATCC90030 |  | MFC | 20 µg/mL (≈ 48.1 µM)
CCOC(=O)c1nc2ccccc2c(=O)n1Cc1cn(-c2ccccc2F)nn1 | microbial growth | broth dilution | ATCC90030 | 24 h | IC50 | 245 µg/mL (≈ 622 µM)
CC[C@H](C)C[C@H](C)CCCCCCCCC(=O)N[C@H]1C[C@@H](O)[C@@H](NCCN)NC(=O)[C@@H]2[C@@H](O)CCN2C(=O)[C@H]([C@H](O)CCN)NC(=O)[C@H]([C@H](O)[C@@H](O)c2ccc(O)cc2)NC(=O)[C@@H]2C[C@@H](O)CN2C(=O)[C@H]([C@@H](C)O)NC1=O | microbial growth | broth dilution | ATCC2001 | 48 h | MIC | 0.06 µg/mL (≈ 0.0549 µM)
CCCCCCOc1c(OC)cc(NC(C)CCCN)c2nc(C(C)(C)C)cc(C)c12 (stereo not drawn) | microbial killing |  | ATCC90030 |  | MFC | 20 µg/mL (≈ 46.5 µM)
